# Tests used:
# [1] = system: protein tyrosine phosphatase (PTP); assay: Single cell phosphatase activity assay; assay type: cell-based, human; details: BEAS-2B cells pretreated with the inhibitor; abstract
# How it was run: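 BEAS-2B cells grown in KGM on glass-coverslip chambers, kept at 37 °C under warm ECB (HEPES buffer, pH 7.4). Microinjected with fluorescent phosphopeptide substrate pTS13 and laser-lysed after 60 s. Contents were electrokinetically loaded and separated by CE-LIF in borate/SDS/NaCl, pH 7.4. Dephosphorylation was taken as the […] peak area over the combined pTS13 + TS13 areas. Treated and untreated cells were compared by bootstrapping (10,000 samples).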
# [2] = system: protein tyrosine phosphatase (PTP); assay: Single cell phosphatase activity assay; assay type: cell-based, human; details: primary hAECs pre-incubated with the inhibitor; abstract
molecule,measurement,setting,value
"O=C1C=Cc2ccccc2C1=O [1,2-naphthoquinone]",inhibition relative to PTP activity in untreated controls,[1],100%
same,median PTP inhibition,[2],87%
[Zn+2] [Zn^2+],inhibition relative to PTP activity in untreated controls,[1],69%
same,median PTP inhibition,[2],88%
pervanadate,inhibition relative to PTP activity in untreated controls,[1],76%
same,median PTP inhibition,[2],91%

# — PMC3924180 (Analytical chemistry, 2013)
